Each block holds one compound with its values, some of them ahead of it.
How the values were obtained:
[1] = biological target: Histone-lysine N-methyltransferase SUV39H2 (Homo sapiens, UniProt Q9H5I1); test: Inhibition of SUV39H2 (unknown origin) assessed as incorporation of tritium-labeled methyl group to lysine or arginine residues of peptide substrate by radioactive assay
Method in brief: (§1)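 Enzymes (PRMT5 as PRMT5-MEP50 complex, MLL1 as MLL1 complex) in 20 μL reactions with 3H-SAM and substrates near each enzyme's Km; compound at 100 nM to 100 μM. Stopped with 7.5 M guanidine HCl, diluted in 20 mM Tris pH 8.0, incubated 1 h on streptavidin FlashPlate, read as CPM. No-compound CPM was 100% activity; no-enzyme CPM was 0% background.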

[2] = biological target: T1, Histone-lysine N-methyltransferase EHMT2 (Homo sapiens, UniProt Q96KQ7); test: Inhibition of G9a (unknown origin) assessed as incorporation of tritium-labeled methyl group to lysine or arginine residues of peptide substrate by radioactive assay; method in brief: as §1
T1 sequence (Q96KQ7 whole entry): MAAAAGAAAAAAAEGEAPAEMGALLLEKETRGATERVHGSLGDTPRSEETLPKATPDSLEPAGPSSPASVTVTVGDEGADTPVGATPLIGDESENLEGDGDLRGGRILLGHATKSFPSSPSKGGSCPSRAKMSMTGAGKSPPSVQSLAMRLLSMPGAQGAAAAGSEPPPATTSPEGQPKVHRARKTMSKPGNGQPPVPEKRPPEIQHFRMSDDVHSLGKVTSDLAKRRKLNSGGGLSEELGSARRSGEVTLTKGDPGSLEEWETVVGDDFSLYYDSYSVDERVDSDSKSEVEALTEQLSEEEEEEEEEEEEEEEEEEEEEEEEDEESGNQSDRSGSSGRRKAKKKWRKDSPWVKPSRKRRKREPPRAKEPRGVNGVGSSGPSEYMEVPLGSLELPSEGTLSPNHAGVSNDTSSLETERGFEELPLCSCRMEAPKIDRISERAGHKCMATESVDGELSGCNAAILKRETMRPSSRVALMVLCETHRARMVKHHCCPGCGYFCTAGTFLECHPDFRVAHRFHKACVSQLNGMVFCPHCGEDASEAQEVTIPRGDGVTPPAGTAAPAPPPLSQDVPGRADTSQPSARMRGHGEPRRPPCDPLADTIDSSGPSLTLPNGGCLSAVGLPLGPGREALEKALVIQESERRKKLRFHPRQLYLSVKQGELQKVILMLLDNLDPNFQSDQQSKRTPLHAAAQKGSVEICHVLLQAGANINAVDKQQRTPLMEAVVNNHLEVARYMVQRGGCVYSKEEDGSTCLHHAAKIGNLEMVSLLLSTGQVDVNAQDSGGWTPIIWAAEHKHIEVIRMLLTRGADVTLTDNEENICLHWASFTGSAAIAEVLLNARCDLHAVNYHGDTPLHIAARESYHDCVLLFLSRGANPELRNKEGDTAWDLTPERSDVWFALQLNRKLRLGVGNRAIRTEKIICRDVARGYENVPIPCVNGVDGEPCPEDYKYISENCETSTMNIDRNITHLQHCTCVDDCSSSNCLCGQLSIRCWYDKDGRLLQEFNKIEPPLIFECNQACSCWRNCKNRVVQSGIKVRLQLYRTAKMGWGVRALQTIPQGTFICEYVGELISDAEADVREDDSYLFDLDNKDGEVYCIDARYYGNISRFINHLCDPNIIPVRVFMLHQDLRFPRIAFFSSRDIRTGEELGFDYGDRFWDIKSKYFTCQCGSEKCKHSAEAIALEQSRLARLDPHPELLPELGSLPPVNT

[3] = biological target: T2, Histone-lysine N-methyltransferase EHMT1 (Homo sapiens, UniProt Q9H9B1); test: Inhibition of GLP (unknown origin) assessed as incorporation of tritium-labeled methyl group to lysine or arginine residues of peptide substrate by radioactive assay; method in brief: as §1
T2 sequence (Q9H9B1 whole entry): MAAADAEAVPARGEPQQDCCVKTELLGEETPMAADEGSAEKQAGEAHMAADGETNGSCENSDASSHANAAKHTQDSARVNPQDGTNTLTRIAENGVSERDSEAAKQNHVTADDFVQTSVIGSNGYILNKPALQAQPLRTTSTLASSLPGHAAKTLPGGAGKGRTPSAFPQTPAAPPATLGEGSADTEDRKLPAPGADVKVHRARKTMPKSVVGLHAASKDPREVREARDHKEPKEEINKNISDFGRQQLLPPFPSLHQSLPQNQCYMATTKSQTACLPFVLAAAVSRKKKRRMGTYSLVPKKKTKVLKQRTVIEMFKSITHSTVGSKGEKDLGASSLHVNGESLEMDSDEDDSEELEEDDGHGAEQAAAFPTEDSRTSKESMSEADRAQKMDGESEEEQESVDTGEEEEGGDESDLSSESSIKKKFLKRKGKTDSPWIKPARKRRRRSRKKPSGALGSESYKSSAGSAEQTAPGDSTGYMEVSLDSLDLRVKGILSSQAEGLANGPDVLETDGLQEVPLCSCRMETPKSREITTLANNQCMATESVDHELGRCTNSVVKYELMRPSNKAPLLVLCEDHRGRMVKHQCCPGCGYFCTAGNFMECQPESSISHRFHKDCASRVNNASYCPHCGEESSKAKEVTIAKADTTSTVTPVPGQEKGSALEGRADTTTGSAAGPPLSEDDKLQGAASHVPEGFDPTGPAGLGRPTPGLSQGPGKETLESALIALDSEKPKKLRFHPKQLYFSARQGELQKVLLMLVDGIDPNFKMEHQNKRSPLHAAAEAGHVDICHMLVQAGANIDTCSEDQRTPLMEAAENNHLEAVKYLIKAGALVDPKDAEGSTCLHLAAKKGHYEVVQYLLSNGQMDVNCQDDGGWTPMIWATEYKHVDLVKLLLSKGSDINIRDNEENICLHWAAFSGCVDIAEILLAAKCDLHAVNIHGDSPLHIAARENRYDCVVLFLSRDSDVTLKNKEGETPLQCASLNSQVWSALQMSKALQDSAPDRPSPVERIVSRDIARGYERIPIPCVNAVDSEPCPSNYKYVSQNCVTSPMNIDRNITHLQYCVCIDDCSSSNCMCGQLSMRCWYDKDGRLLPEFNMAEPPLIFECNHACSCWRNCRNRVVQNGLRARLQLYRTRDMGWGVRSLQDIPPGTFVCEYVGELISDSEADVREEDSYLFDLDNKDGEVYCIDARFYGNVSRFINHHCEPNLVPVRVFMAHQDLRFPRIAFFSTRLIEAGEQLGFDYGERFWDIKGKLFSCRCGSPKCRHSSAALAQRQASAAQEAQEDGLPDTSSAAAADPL

[4] = biological target: Histone-lysine N-methyltransferase 2A (Homo sapiens, UniProt Q03164); test: Inhibition of MLL1 (unknown origin) assessed as incorporation of tritium-labeled methyl group to lysine or arginine residues of peptide substrate by radioactive assay; method in brief: as §1
[5] = biological target: Protein arginine N-methyltransferase 3 (Homo sapiens, UniProt O60678); test: Inhibition of PRMT3 (unknown origin) assessed as incorporation of tritium-labeled methyl group to lysine or arginine residues of peptide substrate by radioactive assay; method in brief: as §1
[6] = biological target: Histone-lysine N-methyltransferase KMT5B (Homo sapiens, UniProt Q4FZB7); test: Inhibition of SUV420H1 (unknown origin) assessed as incorporation of tritium-labeled methyl group to lysine or arginine residues of peptide substrate by radioactive assay; method in brief: as §1
[7] = biological target: Histone-lysine N-methyltransferase KMT5C (Homo sapiens, UniProt Q86Y97); test: Inhibition of SUV420H2 (unknown origin) assessed as incorporation of tritium-labeled methyl group to lysine or arginine residues of peptide substrate by radioactive assay; method in brief: as §1
[8] = biological target: N-lysine methyltransferase SMYD2 (Homo sapiens, UniProt Q9NRG4); test: Inhibition of SMYD2 (unknown origin) assessed as incorporation of tritium-labeled methyl group to lysine or arginine residues of peptide substrate by radioactive assay; method in brief: as §1
[9] = biological target: T3, Histone-lysine N-methyltransferase SETD7 (Homo sapiens, UniProt Q8WTS6); test: Inhibition of SETD7 (unknown origin) assessed as incorporation of tritium-labeled methyl group to lysine or arginine residues of peptide substrate by radioactive assay; method in brief: as §1
T3 sequence (Q8WTS6 whole entry): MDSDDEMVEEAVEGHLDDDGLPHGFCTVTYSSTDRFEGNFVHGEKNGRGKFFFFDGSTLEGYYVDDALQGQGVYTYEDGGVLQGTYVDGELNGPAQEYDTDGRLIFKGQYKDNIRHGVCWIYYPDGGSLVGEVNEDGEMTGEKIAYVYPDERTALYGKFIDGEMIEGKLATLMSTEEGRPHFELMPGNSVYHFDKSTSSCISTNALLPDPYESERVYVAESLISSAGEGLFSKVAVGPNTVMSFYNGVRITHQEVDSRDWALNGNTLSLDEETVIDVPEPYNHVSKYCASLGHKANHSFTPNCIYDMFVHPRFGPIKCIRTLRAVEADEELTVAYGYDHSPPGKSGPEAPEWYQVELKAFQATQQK

[10] = biological target: Protein arginine N-methyltransferase 1 (Homo sapiens, UniProt Q99873); test: Inhibition of PRMT1 (unknown origin) assessed as incorporation of tritium-labeled methyl group to lysine or arginine residues of peptide substrate by radioactive assay; method in brief: as §1
[11] = biological target: Histone-lysine N-methyltransferase SETDB1 (Homo sapiens, UniProt Q15047); test: Inhibition of SETDB1 (unknown origin) assessed as incorporation of tritium-labeled methyl group to lysine or arginine residues of peptide substrate by radioactive assay; method in brief: as §1
[12] = biological target: DNA (cytosine-5)-methyltransferase 1 (Homo sapiens, UniProt P26358); test: Inhibition of DNMT1 (unknown origin) assessed as using dsDNA substrate by radioactive assay
[13] = biological target: Histone-lysine N-methyltransferase, H3 lysine-79 specific (Homo sapiens, UniProt Q8TEK3); test: Inhibition of DOT1L (unknown origin) by filter-based assay
Method in brief: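 Filter-format tritium assay: 20 μL reaction with 3H-SAM and substrates near Km, compound at 100 nM to 100 μM, incubated 1 h at room temperature. Precipitated with 10% TCA on filter plates, washed twice with 10% TCA and once with ethanol, scintillant added, CPM counted. No-compound CPM was 100% activity; no-enzyme CPM was 0%.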

[14] = biological target: Protein arginine N-methyltransferase 5 (Homo sapiens, UniProt O14744); test: Inhibition of PRMT5 (unknown origin) assessed as incorporation of tritium-labeled methyl group to lysine or arginine residues of peptide substrate by radioactive assay; method in brief: as §1
[15] = biological target: T4, N-lysine methyltransferase KMT5A (Homo sapiens, UniProt Q9NQR1)
T4 sequence (Q9NQR1 whole entry): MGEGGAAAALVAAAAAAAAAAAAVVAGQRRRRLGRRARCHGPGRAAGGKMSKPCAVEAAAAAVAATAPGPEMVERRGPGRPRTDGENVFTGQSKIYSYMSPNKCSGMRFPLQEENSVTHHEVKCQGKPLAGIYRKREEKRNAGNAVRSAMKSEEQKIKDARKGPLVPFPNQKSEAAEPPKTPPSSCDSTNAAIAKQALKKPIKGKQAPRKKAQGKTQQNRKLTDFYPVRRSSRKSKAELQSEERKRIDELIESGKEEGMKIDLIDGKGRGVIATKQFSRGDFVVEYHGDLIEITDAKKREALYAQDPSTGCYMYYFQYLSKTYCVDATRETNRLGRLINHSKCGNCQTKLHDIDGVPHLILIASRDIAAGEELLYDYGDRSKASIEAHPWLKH

[16] = biological target: T4, N-lysine methyltransferase KMT5A; remark: listed apart in the source

Histone-lysine N-methyltransferase SUV39H2, sequence (Q9H5I1 whole entry): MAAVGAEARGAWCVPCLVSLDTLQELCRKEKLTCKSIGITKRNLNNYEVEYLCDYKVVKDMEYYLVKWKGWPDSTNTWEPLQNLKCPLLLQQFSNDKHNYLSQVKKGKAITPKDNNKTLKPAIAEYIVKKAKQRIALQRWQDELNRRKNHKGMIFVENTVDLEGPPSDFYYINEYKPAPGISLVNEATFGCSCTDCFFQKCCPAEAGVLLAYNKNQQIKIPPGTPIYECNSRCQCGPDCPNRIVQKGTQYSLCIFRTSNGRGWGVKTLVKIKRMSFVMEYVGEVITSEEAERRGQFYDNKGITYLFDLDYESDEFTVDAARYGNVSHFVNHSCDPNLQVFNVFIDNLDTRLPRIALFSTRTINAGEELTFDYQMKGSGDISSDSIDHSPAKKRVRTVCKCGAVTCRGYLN
N-lysine methyltransferase SMYD2, sequence (Q9NRG4 whole entry): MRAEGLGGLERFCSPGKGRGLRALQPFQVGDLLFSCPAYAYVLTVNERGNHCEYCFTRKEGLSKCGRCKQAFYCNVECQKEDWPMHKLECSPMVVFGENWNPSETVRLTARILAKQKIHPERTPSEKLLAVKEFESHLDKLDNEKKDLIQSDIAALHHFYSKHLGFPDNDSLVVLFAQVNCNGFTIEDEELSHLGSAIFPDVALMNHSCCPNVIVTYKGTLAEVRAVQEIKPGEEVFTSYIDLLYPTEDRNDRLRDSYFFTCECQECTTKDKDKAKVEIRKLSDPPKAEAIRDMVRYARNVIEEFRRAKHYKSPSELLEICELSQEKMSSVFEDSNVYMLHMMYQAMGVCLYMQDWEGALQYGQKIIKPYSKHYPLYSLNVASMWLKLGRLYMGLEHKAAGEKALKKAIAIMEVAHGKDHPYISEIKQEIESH
Histone-lysine N-methyltransferase KMT5B, sequence (Q4FZB7 whole entry): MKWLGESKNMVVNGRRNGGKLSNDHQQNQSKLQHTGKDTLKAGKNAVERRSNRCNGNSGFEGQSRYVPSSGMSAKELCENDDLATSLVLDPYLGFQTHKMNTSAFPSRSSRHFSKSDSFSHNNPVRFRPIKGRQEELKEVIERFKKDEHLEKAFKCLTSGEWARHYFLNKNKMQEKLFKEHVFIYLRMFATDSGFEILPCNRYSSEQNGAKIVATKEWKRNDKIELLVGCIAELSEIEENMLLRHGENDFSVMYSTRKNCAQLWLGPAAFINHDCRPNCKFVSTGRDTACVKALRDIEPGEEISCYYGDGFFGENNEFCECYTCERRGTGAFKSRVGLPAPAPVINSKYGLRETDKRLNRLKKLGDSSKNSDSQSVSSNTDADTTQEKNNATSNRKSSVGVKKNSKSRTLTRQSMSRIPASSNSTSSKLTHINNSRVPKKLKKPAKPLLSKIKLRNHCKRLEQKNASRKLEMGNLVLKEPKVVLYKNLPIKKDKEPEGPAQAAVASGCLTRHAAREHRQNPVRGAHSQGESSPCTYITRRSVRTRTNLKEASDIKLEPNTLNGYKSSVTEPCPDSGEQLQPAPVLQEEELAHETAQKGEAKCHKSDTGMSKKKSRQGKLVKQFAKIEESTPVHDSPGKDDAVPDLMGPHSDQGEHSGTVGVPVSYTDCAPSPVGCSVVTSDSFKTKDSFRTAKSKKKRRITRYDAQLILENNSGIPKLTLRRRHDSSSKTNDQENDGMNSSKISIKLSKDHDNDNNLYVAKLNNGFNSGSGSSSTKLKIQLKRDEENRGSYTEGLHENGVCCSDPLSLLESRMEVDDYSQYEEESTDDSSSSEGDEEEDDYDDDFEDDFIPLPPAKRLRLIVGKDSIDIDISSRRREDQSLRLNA
Protein arginine N-methyltransferase 5, sequence (O14744 whole entry): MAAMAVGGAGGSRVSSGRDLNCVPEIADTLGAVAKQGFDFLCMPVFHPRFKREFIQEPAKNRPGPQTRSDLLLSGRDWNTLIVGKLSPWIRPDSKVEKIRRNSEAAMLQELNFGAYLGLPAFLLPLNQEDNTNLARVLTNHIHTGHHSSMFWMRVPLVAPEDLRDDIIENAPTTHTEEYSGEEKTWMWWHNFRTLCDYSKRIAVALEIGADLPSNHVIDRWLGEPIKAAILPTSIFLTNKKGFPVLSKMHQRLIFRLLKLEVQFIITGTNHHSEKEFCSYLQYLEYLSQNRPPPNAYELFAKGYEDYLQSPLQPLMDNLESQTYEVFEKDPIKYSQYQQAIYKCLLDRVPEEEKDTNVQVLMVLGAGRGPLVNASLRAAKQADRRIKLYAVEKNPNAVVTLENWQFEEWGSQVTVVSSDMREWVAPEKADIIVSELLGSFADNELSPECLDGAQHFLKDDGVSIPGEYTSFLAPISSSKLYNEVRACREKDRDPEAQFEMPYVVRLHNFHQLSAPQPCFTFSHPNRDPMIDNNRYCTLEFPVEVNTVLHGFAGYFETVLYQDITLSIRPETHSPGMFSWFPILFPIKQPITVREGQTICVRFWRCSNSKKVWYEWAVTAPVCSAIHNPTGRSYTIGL
Protein arginine N-methyltransferase 1, sequence (Q99873 whole entry): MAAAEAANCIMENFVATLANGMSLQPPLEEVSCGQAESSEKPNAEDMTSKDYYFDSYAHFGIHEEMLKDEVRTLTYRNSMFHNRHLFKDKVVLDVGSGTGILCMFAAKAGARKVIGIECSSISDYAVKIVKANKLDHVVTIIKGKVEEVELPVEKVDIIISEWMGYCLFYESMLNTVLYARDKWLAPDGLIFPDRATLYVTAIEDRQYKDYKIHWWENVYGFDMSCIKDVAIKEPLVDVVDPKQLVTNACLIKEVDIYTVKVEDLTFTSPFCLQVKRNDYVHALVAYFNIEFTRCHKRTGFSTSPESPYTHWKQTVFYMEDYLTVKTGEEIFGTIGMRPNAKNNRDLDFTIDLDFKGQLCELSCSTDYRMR
DNA (cytosine-5)-methyltransferase 1, sequence (P26358 whole entry): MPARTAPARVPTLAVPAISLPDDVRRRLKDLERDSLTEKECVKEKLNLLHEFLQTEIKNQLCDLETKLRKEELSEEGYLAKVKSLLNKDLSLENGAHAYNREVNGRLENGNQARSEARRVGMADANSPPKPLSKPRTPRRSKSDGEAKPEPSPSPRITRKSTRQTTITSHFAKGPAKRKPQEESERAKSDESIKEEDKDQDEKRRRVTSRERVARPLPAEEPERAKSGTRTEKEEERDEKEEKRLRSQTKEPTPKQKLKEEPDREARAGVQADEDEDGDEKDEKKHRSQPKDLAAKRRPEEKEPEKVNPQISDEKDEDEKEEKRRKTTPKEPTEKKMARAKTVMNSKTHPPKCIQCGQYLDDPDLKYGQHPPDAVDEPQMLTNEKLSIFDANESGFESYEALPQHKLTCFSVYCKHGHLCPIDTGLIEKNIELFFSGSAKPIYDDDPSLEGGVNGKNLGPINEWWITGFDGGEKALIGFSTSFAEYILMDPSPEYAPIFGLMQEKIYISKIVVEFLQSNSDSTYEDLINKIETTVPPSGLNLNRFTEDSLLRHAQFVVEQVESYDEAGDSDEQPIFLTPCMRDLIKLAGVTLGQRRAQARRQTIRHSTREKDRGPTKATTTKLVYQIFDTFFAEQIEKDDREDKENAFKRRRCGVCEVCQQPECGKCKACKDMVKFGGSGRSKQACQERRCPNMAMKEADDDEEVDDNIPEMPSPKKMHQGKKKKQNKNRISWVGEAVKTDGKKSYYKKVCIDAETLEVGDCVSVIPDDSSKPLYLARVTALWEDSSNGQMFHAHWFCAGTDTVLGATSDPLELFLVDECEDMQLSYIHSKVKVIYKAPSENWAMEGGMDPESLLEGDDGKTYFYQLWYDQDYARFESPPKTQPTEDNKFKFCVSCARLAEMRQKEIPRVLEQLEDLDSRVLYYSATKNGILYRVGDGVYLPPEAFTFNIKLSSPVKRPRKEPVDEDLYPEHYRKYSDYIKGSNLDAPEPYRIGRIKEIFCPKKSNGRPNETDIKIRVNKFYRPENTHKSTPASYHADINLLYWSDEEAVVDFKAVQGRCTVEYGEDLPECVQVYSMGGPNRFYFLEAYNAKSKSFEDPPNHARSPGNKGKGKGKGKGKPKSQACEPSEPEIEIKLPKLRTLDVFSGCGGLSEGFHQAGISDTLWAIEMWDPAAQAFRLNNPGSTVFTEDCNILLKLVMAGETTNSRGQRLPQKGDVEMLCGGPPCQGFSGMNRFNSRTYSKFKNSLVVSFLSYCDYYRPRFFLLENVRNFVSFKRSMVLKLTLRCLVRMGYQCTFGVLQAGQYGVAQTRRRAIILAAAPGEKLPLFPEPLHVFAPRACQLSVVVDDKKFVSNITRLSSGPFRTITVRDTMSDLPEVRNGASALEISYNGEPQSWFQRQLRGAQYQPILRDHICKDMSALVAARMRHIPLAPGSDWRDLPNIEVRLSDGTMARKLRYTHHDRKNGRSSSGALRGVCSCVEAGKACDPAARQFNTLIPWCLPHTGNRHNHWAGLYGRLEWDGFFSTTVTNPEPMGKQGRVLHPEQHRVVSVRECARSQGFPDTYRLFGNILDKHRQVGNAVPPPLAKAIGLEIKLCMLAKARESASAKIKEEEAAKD
Protein arginine N-methyltransferase 3, sequence (O60678 whole entry): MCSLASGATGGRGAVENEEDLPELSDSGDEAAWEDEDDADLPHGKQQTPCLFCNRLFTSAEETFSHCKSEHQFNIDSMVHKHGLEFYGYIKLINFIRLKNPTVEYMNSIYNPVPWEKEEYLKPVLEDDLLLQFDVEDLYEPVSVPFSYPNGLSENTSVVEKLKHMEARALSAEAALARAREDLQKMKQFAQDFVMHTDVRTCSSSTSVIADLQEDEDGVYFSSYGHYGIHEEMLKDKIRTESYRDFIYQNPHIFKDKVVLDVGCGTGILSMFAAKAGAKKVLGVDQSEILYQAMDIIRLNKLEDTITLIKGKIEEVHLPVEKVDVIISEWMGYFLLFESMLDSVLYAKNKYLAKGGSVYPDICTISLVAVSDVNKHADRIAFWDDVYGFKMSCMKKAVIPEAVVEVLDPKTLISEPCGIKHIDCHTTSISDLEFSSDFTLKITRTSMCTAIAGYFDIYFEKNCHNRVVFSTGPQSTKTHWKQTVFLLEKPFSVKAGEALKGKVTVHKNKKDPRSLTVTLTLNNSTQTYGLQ

IC50 [1]: > 100 µM
IC50 [2]: > 100 µM
IC50 [3]: > 100 µM
IC50 [4]: > 100 µM
IC50 [5]: > 100 µM
IC50 [6]: > 100 µM
IC50 [7]: > 100 µM
IC50 [8]: > 100 µM
IC50 [9]: > 100 µM
IC50 [10]: > 100 µM
IC50 [11]: > 100 µM
IC50 [12]: > 100 µM
IC50 [13]: > 100 µM
IC50 [14]: > 100 µM
Compound: COc1cc2nc(N3CCCC3)nc(NCCCCCN3CCCC3)c2cc1OC

IC50 [15]: Not Active
IC50 [16]: > 250 µM
Compound: COc1cc2nc(N3CCCC3)nc(N(C)CCCCCN3CCCC3)c2cc1OC

IC50 [16]: > 250 µM
Compound: COc1cc2nc(NC3CCCC3)nc(NCCCCCN3CCCC3)c2cc1OC

IC50 [16]: > 250 µM
Compound: COc1cc2nc(NC3CCCCC3)nc(NCCCCCN3CCCC3)c2cc1OC
